Experiments:
expressed CYP2A6 = target: T1, expressed CYP2A6 (Homo sapiens, UniProt P11509); test: Incubation with expressed CYP2A6; type: in vitro ADME; details: for Vmax: expressed CYP2A6 13 pmol, 37°C, 15 min; for depletion of substrate from the incubation mixture: expressed CYP2A6, data not shown
T1 sequence (P11509 1-494): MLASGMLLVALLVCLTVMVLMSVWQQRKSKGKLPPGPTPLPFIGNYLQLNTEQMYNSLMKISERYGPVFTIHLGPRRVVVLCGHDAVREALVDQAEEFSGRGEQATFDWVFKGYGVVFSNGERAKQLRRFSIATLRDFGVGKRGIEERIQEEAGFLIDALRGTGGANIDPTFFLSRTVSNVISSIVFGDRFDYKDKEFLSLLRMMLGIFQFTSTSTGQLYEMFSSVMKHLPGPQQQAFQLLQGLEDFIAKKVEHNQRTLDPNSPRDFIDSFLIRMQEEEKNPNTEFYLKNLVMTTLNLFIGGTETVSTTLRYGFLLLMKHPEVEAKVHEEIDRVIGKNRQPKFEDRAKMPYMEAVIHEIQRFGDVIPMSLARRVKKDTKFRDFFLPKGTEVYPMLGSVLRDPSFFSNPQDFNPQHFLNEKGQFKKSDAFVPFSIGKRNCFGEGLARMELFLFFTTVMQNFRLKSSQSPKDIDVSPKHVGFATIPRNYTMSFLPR

[1] = system: human liver microsomes (HLMs); test: Identification of Ket and norKet metabolites in HLM incubates; type: in vitro ADME; details: HLMs 0.5 mg/ml; for metabolite found in HLM incubates of (R,S)-Ket: (R,S)-Ket 10 μM, Fig. 2A; for metabolite found in HLM incubates of (R,S)-norKet: (R,S)-norKet 10 μM, Fig. 2
expressed CYP3A5 = expressed CYP3A5 (Homo sapiens, UniProt P20815); test: Incubation with expressed CYP3A5; type: in vitro ADME; details: expressed CYP3A5 13 pmol, 37°C, 15 min
Sequence of expressed CYP3A5 (P20815 whole entry): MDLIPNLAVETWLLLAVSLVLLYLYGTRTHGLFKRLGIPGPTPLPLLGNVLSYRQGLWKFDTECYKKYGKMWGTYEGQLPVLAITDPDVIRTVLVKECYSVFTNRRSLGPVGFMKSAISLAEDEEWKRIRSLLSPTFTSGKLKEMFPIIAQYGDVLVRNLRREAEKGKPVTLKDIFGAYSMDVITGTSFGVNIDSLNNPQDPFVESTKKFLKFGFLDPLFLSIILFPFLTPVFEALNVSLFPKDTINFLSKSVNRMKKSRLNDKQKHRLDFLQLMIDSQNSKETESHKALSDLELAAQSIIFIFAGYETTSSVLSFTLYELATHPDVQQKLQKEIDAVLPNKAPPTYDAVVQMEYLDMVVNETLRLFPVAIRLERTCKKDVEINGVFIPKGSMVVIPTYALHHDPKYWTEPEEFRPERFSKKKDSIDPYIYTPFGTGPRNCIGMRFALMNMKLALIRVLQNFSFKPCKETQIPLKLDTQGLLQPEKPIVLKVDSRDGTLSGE

expressed CYP2B6 = target: T2, expressed CYP2B6 (Homo sapiens, UniProt P20813); test: Incubation with expressed CYP2B6; type: in vitro ADME; details: for Vmax: expressed CYP2B6 13 pmol, 37°C, 15 min; for depletion of substrate from the incubation mixture: data not shown
T2 sequence (P20813 1-491): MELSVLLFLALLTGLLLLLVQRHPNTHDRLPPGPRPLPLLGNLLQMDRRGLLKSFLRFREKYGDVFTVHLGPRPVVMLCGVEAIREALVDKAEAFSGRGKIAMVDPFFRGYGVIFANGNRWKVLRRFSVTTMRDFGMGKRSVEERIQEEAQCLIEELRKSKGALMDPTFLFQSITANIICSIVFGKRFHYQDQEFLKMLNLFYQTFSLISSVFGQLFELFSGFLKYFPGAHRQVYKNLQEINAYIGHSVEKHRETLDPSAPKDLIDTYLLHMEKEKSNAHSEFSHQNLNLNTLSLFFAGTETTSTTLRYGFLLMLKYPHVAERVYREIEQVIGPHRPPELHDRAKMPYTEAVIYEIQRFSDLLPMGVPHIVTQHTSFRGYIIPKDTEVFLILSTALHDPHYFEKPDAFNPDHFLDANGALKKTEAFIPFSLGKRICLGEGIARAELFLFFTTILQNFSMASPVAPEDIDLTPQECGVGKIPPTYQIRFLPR

[2] = BPD patients 3 days after dosing of (R,S)-Ket; ref Zhao et al., 2012; cited from earlier work
[3] = system: expressed human P450s (1A2, 2A6, 2B6, 2C8, 2C9, 2C19, 2D6, 2E1, 3A4, and 3A5); test: Incubation with panel of 10 expressed CYPs; type: in vitro ADME; details: for disappearance of substrate, other isoforms (no appreciable effect, cutoff): expressed isoforms other than CYP2A6, CYP2B6, CYP2C19
Summary of the method: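 Qualitative isoform screen. Baculovirus-insect cell-expressed human CYP1A2, 2A6, 2B6, 2C8, 2C9, 2C19, 2D6, 2E1, 3A4 or 3A5 with oxidoreductase (13–26 pmol) was incubated at 37°C with 10 μM (R)- or (S)-ketamine, or (R,S)-, (R)- or (S)-norketamine. The NADPH-generating system contained NADP, glucose 6-phosphate, MgCl2 and glucose-6-phosphate dehydrogenase. Ketamine incubations ran 15 min. Products measured by LC/MS/MS.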

expressed CYP2C19 = expressed CYP2C19 (Homo sapiens, UniProt P33261); test: Incubation with expressed CYP2C19; type: in vitro ADME; details: data not shown
Sequence of expressed CYP2C19 (P33261 whole entry): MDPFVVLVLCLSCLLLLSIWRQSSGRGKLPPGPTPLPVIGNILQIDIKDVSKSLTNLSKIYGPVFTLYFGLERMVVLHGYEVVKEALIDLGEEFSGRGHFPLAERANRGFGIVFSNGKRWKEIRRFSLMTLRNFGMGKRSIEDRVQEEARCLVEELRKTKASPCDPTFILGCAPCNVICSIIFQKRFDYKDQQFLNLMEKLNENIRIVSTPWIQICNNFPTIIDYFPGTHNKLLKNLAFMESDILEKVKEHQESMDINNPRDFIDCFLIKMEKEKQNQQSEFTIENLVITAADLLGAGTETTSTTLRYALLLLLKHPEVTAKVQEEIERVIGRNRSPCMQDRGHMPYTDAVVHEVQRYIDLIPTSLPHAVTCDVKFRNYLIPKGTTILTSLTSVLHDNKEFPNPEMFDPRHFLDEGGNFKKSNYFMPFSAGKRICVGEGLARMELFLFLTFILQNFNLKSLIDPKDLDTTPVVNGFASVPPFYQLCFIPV

[4] = formation of metabolite from (R)-norKet
[5] = formation of metabolite from (S)-norKet

In the case of NC1(c2ccccc2Cl)CC(O)CCC1=O [4d, (2S,4S;2R,4R)-HNK], the Vmax (expressed CYP2A6; [4]) is reported as 1.28 pmol/min/pmol P450, the Vmax (expressed CYP2A6; [5]) is reported as 4.67 pmol/min/pmol P450 and the “metabolite found in HLM incubates of (R,S)-Ket” value (from here on “metabolite found … (R,S)-Ket”) [1] is reported as “trace amounts”. For the same compound, the “metabolite found in HLM incubates of (R,S)-norKet” value (“metabolite found … (R,S)-norKet” below) [1] was “trace amounts”, the Vmax (expressed CYP3A5; [4]) was 0.029 pmol/min/pmol P450 and the Vmax (expressed CYP3A5; [5]) was 0.20 pmol/min/pmol P450. For the same compound, the Vmax (expressed CYP2B6; [4]) was 0.78 pmol/min/pmol P450 and the Vmax (expressed CYP2B6; [5]) was 3.34 pmol/min/pmol P450.
With NC1(c2ccccc2Cl)CCCC(O)C1=O [4a, (2S,6S;2R,6R)-HNK] the Vmax (expressed CYP2A6; [4]) was 8.18 pmol/min/pmol P450, the Vmax (expressed CYP2A6; [5]) was 3.9 pmol/min/pmol P450 and the “metabolite found … (R,S)-Ket” value [1] was “significant concentrations”. For the same compound, the “metabolite found … (R,S)-norKet” value [1] was “significant concentrations”, the Vmax (expressed CYP3A5; [4]) was 0.29 pmol/min/pmol P450 and the Vmax (expressed CYP3A5; [5]) was 3.87 pmol/min/pmol P450. For the same compound, the plasma concentration [2] was over 8 ng/mL, the “metabolite formation by other CYPs” value ([3]; substrate 5a, expressed CYPs other than CYP2B6, data not shown) was under 13 ng/mL and the Vmax (expressed CYP2B6; [4]) was 0.76 pmol/min/pmol P450. The Vmax (expressed CYP2B6; [5]) was 0.56 pmol/min/pmol P450 and the “N-demethylated metabolite formed (highest rate)” value (expressed CYP2B6; substrate 5a, expressed CYP2B6) was 201.6 ng/mL.
For NC1(c2ccccc2Cl)CCC=CC1=O (stereo not shown) [DHNK, 5,6-dehydronorketamine], the Vmax (expressed CYP2A6; [4]) was 0.98 pmol/min/pmol P450, the Vmax (expressed CYP2A6; [5]) was 0.92 pmol/min/pmol P450 and the “metabolite found … (R,S)-Ket” value [1] was “significant concentrations”. The “metabolite found … (R,S)-norKet” value [1] was “significant concentrations”, the Vmax (expressed CYP3A5; [4]) was 0.079 pmol/min/pmol P450 and the Vmax (expressed CYP3A5; [5]) was 1.96 pmol/min/pmol P450. For the same compound, the plasma concentration [2] was over 8 ng/mL, the Vmax (expressed CYP2B6; [4]) was 13.0 pmol/min/pmol P450 and the Vmax (expressed CYP2B6; [5]) was 7.61 pmol/min/pmol P450.
For CNC1(c2ccccc2Cl)CCCC(O)C1=O (single isomer, unassigned) [5a], the “metabolite found … (R,S)-Ket” value [1] was “significant concentrations” and the “decrease of substrate concentration in the incubates” value (expressed CYP2B6; substrate 5a, incubates containing CYP2B6) was 42.5%.
With N[C@]1(c2ccccc2Cl)CCCCC1=O [(S)-norKet] the “depletion of substrate from the incubation mixture” value (shortened to “depletion of substrate”) (expressed CYP2A6) was 41.0%, the “depletion of substrate” value (expressed CYP2C19) was 27.3% and the “disappearance of substrate, other isoforms (no appreciable effect, cutoff)” value ([3]; data not shown) was under 24%. For the same compound, the “depletion of substrate” value (expressed CYP2B6; expressed CYP2B6) was 41.6%.
For NC1(c2ccccc2Cl)CC(O)CCC1=O [4e, (2S,4R;2R,4S)-HNK], the “metabolite found … (R,S)-Ket” value [1] was “trace amounts”, the “metabolite found … (R,S)-norKet” value [1] was “trace amounts” and the Vmax (expressed CYP3A5; [4]) was 0.087 pmol/min/pmol P450. It also gave a Vmax (expressed CYP3A5; [5]) of 3.14 pmol/min/pmol P450.
With CNC1(c2ccccc2Cl)CCCC(O)C1=O (single isomer, unassigned) [5b] the “metabolite found … (R,S)-Ket” value [1] was “significant concentrations”.
With N[C@@]1(c2ccccc2Cl)CCCCC1=O [(R)-norKet] the “depletion of substrate” value (expressed CYP2A6) was 34.5%, the “depletion of substrate” value (expressed CYP2C19) was 35.0% and the “disappearance of substrate, other isoforms (no appreciable effect, cutoff)” value ([3]; data not shown) was under 24%. For the same compound, the “depletion of substrate” value (expressed CYP2B6; expressed CYP2B6) was 47.8%.
With NC1(c2ccccc2Cl)CCCC(O)C1=O [4b, (2S,6R;2R,6S)-HNK] the “metabolite found … (R,S)-Ket” value [1] was “significant concentrations”, the “metabolite found … (R,S)-norKet” value [1] was “not detected” and the “generation from (S)- or (R)-norKet by any of the expressed CYPs” value ([3]; 10 expressed CYPs) was “not generated”.
For NC1(c2ccccc2Cl)CCC(O)CC1=O [4f, (2S,5R;2R,5S)-HNK], the Vmax (expressed CYP2A6; [4]) was 0.44 pmol/min/pmol P450, the Vmax (expressed CYP2A6; [5]) was 0.33 pmol/min/pmol P450 and the “metabolite found … (R,S)-Ket” value [1] was “significant concentrations”. The “metabolite found … (R,S)-norKet” value [1] was “significant concentrations”, the Vmax (expressed CYP3A5; [4]) was 1.69 pmol/min/pmol P450 and the Vmax (expressed CYP3A5; [5]) was 5.71 pmol/min/pmol P450. The “Clint for formation from (R)-norKet relative to (S)-norKet” value (expressed CYP2B6; enzyme not given, Table 5, fits CYP2B6) was ~ 10 fold, the Vmax (expressed CYP2B6; [4]) was 3.98 pmol/min/pmol P450 and the Vmax (expressed CYP2B6; [5]) was 0.30 pmol/min/pmol P450.
For NC1(c2ccccc2Cl)CCC(O)CC1=O [4c, (2S,5S;2R,5R)-HNK], the Vmax (expressed CYP2A6; [4]) was 1.25 pmol/min/pmol P450, the Vmax (expressed CYP2A6; [5]) was 1.48 pmol/min/pmol P450 and the “metabolite found … (R,S)-Ket” value [1] was “significant concentrations”. For the same compound, the “metabolite found … (R,S)-norKet” value [1] was “significant concentrations”, the Vmax (expressed CYP3A5; [4]) was 0.038 pmol/min/pmol P450 and the Vmax (expressed CYP3A5; [5]) was 0.30 pmol/min/pmol P450. It also gave a Vmax (expressed CYP2B6; [4]) of 16.72 pmol/min/pmol P450 and a Vmax (expressed CYP2B6; [5]) of 16.3 pmol/min/pmol P450.
For NC1(c2ccccc2Cl)CCCCC1=O (racemic) [(R,S)-norKet, norketamine], the “metabolite found … (R,S)-Ket” value [1] was “significant concentrations”.

From publication PMC3426663 (Xenobiotica; the fate of foreign compounds in biological …, 2012)
